According to ChEMBL document CHEMBL4480456, “Potentially Cardiotoxic Diterpenoid Alkaloids from the Roots of Aconitum carmichaelii” (J Nat Prod, 2019):

Tests used:
[1] = tested on: H9c2; assay: Cytotoxicity against rat H9c2 cells assessed as reduction in cell viability after 24 hrs by MTT assay; type: cell-based; conditions: H9c2, 24 h
Outline: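 H9c2 cells cultured in DMEM with 10% FBS, penicillin/streptomycin/glutamine at 37 °C, 5% CO2. Seeded 1 × 10^5 cells/well, grown 24 h, then exposed to compounds for 24 h. The compounds came from 80 mM DMSO stocks diluted in complete medium to a series of concentrations. MTT added for 4 h, formazan dissolved in DMSO, OD read at 490 nm. Inhibition % taken against a cell-free medium blank. At least three experiments.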

[2] = tested on: H9c2; assay: Induction of apoptosis in rat H9c2 cells at 40 uM after 24 hrs by DAPI/annexin V-FITC/PI double staining-based assay; type: cell-based; conditions: h9c2, 24 h
Outline: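 H9c2 cells in imaging plates exposed 24 h, PBS-washed, stained 30 min with annexin V-FITC and PI. Then fixed in 4% paraformaldehyde 15 min and DAPI-labelled 20 min. High-content imaging on In Cell Analyzer 6000 quantified nuclear size and annexin V-FITC and PI intensities. Means ± SD, three independent experiments.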

[3] = tested on: H9c2; assay: Disruption of mitochondrial membrane potential in rat H9c2 cells at 40 uM after 24 hrs by rhodamine 123 staining-based assay; type: ADME, cell-based; conditions: h9c2, 24 h
Outline: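 H9c2 cells in imaging plates exposed 24 h, PBS-washed and stained 30 min with rhodamine 123. Then fixed in 4% paraformaldehyde 15 min and counterstained with DAPI 20 min. Rh123 intensity quantified by high-content imaging on In Cell Analyzer 6000. Means ± SD, three independent experiments.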

[4] = tested on: H9c2; assay: Increase in intracellular calcium levels in rat H9c2 after 30 to 430 secs by FLIPR assay; type: ADME, cell-based
Outline: (§1)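 H9c2 cells seeded at 1 × 10^5 cells/well and grown to confluency. Medium replaced by HBSS with 20 mM HEPES, then loaded with calcium-sensitive dye (Calcium 6 kit) for 2 h at 37 °C. Compounds freshly prepared in HBSS/HEPES were added and fluorescence was read on FLIPR. ΔF/F0 taken as peak amplitude change over initial intensity. Means ± SD, three independent experiments.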

[5] = tested on: H9c2; assay: Induction of membrane potential in rat H9c2 cells after 50 to 650 secs by FLIPR assay; type: cell-based
Outline: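 H9c2 cells seeded at 1 × 10^5 cells/well and grown to confluency. Switched to HBSS with 20 mM HEPES and loaded with blue membrane-potential dye for 30 min at 37 °C. Compounds freshly prepared in HBSS/HEPES were added and fluorescence was read on FLIPR. ΔF/F0 taken as peak change over initial intensity. Means ± SD, three independent experiments.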

[6] = tested on: H9c2; assay: Increase in intracellular calcium levels in rat H9c2 at 80 uM after 30 to 430 secs by FLIPR assay; type: ADME, cell-based; conditions: h9c2, 80 µM; outline: as §1

CCN1C[C@]2(COC)CC[C@H](OC)[C@@]34[C@@H]5C[C@@]6(O)[C@H](OC(=O)c7ccccc7)[C@@H]5[C@@](OC)([C@@H]([C@H](OC)[C@H]23)[C@H]14)[C@@H](O)[C@@H]6OC
IC50 [1]: 95.6 µM

CCN1C[C@]2(COC)CC[C@H](OC)[C@@]34[C@@H]5C[C@@]6(O)[C@H](OC(=O)c7ccccc7)[C@@H]5[C@](OC)([C@@H](O)[C@@H]6OC)[C@@H](C[C@H]23)[C@H]14
IC50 [1]: > 100 µM

CCN1C[C@]2(COC)CC[C@H](OC)[C@@]34[C@@H]5C[C@@H]6[C@@H](OC)[C@H](O)[C@@](OC)([C@H]5[C@H]6OC(=O)c5ccccc5)[C@@H](C[C@H]23)[C@H]14
IC50 [1]: > 100 µM

CCN1C[C@]2(COC)[C@H](O)C[C@H](OC)[C@]34[C@@H]1[C@H]([C@H](OC)[C@H]23)[C@]1(OC(=O)c2ccccc2)[C@H]2[C@@H](OC(=O)c3ccccc3)[C@](O)(C[C@]24O)[C@@H](OC)[C@@H]1O
IC50 [1]: > 100 µM

CCCCO[C@]12[C@H]3[C@@H](OC(=O)c4ccccc4)[C@](O)(C[C@H]3[C@@]34[C@@H](OC)C[C@@H](O)[C@@]5(COC)CN(C)[C@H]3[C@@H]1[C@H](OC)[C@H]54)[C@@H](OC)[C@@H]2O
Activity [2]: Toxic
Activity [3]: Toxic
IC50 [1]: 27 µM

COC[C@@]12CC[C@H](OC)[C@@]34[C@@H]5C[C@@]6(O)[C@H](OC(=O)c7ccccc7)[C@@H]5[C@@](OC(=O)c5ccccc5)([C@@H]([C@H](OC)[C@H]13)[C@@H]4N(C)C2)[C@@H](O)[C@@H]6OC
IC50 [1]: 44.3 µM

COC[C@]12CN(C)[C@H]3[C@@H]4[C@H](OC)[C@H]1[C@@]3([C@@H](OC)C[C@H]2O)[C@@H]1C[C@@]2(O)[C@H](OC(=O)c3ccccc3)[C@@H]1[C@]4(OC(C)=O)[C@@H](O)[C@@H]2OC
Activity [4]: Toxic
Activity [2]: Non-Toxic
Activity [3]: Toxic

COC[C@]12CN(C)[C@H]3[C@@H]4[C@H](OC)[C@H]1[C@@]3([C@@H](OC)C[C@H]2O)[C@@H]1C[C@@]2(O)[C@H](OC(=O)c3ccccc3)[C@@H]1[C@]4(OC(=O)c1ccccc1)[C@@H](O)[C@@H]2OC
IC50 [1]: 12.9 µM

C=C1[C@@H](O)[C@@]23C[C@H]4[C@@H]5[C@@]6(C)CCC[C@@]57[C@@H]2C[C@@H]1[C@H](OC(C)=O)[C@@H]3[C@H]7N4[C@H]6O
IC50 [1]: > 100 µM

CCCCO[C@]12[C@H]3[C@@H](OC(=O)c4ccccc4)[C@](O)(C[C@H]3[C@@]34[C@@H](OC)CC[C@@]5(COC)CN(CC)[C@H]3[C@@H]1[C@H](OC)[C@H]54)[C@@H](OC)[C@@H]2O
Activity [5]: Dose-dependent effect
Activity [6]: Toxic
Activity [2]: Toxic
Activity [3]: Toxic
IC50 [1]: 19.2 µM

COC[C@@]12CC[C@H](OC)[C@@]34[C@@H]5C[C@@]6(O)[C@H](OC(=O)c7ccccc7)[C@@H]5[C@@](OC(C)=O)([C@@H]([C@H](OC)[C@H]13)[C@@H]4N(C)C2)[C@@H](O)[C@@H]6OC
Activity [4]: Toxic
Activity [2]: Non-Toxic
Activity [3]: Toxic

CCN1C[C@]2(COC)[C@H](O)C[C@H](OC)[C@@]34[C@@H]5C[C@@]6(O)[C@H](OC(=O)c7ccccc7)[C@@H]5[C@@](OC)([C@@H]([C@H](OC)[C@H]23)[C@H]14)[C@@H](O)[C@@H]6OC
IC50 [1]: 68.4 µM

CCCCO[C@]12[C@H]3[C@@H](OC(=O)c4ccccc4)[C@](O)(C[C@H]3[C@@]34[C@@H](OC)C[C@@H](O)[C@@]5(COC)CN(CC)[C@H]3[C@@H]1[C@H](OC)[C@H]54)[C@@H](OC)[C@@H]2O
Activity [5]: Dose-dependent effect
Activity [6]: Toxic
IC50 [1]: 21.2 µM

COC[C@]12CN(C)[C@H]3[C@@H]4[C@H](OC)[C@H]1[C@@]3([C@@H](OC)C[C@H]2O)[C@]1(O)C[C@@]2(O)[C@H](OC(=O)c3ccccc3)[C@@H]1[C@]4(OC(=O)c1ccccc1)[C@@H](O)[C@@H]2OC
IC50 [1]: > 100 µM

C=C1[C@@H](O)[C@@]23C[C@H]4[C@@H]5[C@@]6(C)CCC[C@@]57[C@@H]2C[C@@H]1[C@H](O)[C@@H]3[C@H]7N4[C@H]6O
IC50 [1]: > 100 µM
